Assay results published in ChEMBL document CHEMBL1121956, “Potential antitumor agents. 37. Organophosphorus derivatives of 9-anilinoacridine” (1982).

Legend:
Nucleic Acid = test: […] association constant for DNA binding to poly (dA.dT); type: nucleic-acid assay
Method in brief: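 Association constant for binding to the synthetic polynucleotide poly(dA-dT). Measured by a method described in earlier work.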

P388 [1] = test: Concentration for inhibiting the growth of P-388 cells by 50% over 3 days was determined; type: functional; conditions: Mus musculus, P388, 72 h; read-out: ID50 (the source's name)
Method in brief: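 Cytotoxicity was measured against cultured murine leukemia cells, P-388 and L1210, over 3 days of continuous drug exposure. Culture and drug-addition conditions follow an earlier report. The value is the drug concentration that inhibits growth by 50% over the 3 days.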

L1210 = test: Concentration for inhibiting the growth of L1210 cells by 50% over 3 days was determined; type: functional; conditions: Mus musculus, L1210, 72 h; read-out: ID50 (the source's name)
P388 [2] = test: Percentage increase in life span was measured for P-388 cells […] after intraperitoneal administration of a dose of 33 mg/kg; type: functional; conditions: Mus musculus, P388, ip
Method in brief: (§1)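 Mice received 10⁶ P-388 leukemia cells ip. Drug in 0.1 mL of 30% aqueous ethanol was injected ip on days 1, 5 and 9. Doses ran from a toxic level downward at 0.67-fold intervals, with 6 mice per group and 20–30 controls. The percentage increase in mean survival time over controls was taken at the optimal dose. ILS below 20% was treated as nonsignificant.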

P388 [3] = test: Percentage increase in life span was measured for P-388 cells […] after intraperitoneal administration of a dose of 30 mg/kg; type: functional; conditions: Mus musculus, P388, ip; method in brief: as §1
P388 [4] = test: Percentage increase in life span was measured for P-388 cells […] after intraperitoneal administration of a dose of 8.9 mg/kg; type: functional; conditions: Mus musculus, P388, ip; method in brief: as §1
P388 [5] = test: Percentage increase in life span was measured for P-388 cells […] after intraperitoneal administration of a dose of 330 mg/kg; type: functional; conditions: Mus musculus, P388, ip; method in brief: as §1
P388 [6] = test: Percentage increase in life span was measured for P-388 cells […] after intraperitoneal administration of a dose of 50 mg/kg; type: functional; conditions: Mus musculus, P388, ip; method in brief: as §1
P388 [7] = test: Percentage increase in life span was measured for P-388 cells […] after intraperitoneal administration of a dose of 110 mg/kg; type: functional; conditions: Mus musculus, P388, ip; method in brief: as §1
P388 [8] = test: Percentage increase in life span was measured for P-388 cells […] after intraperitoneal administration of a dose of 65 mg/kg; type: functional; conditions: Mus musculus, P388, ip; method in brief: as §1
P388 [9] = test: animal or person; conditions: Mus musculus, P388, ip
P388 [10] = test: Percentage increase in life span was measured for P-388 cells […] after intraperitoneal administration of a dose of 125 mg/kg; type: functional; conditions: Mus musculus, P388, ip; method in brief: as §1
P388 [11] = test: Percentage increase in life span was measured for P-388 cells […] after intraperitoneal administration of a dose of 190 mg/kg; type: functional; conditions: Mus musculus, P388, ip; method in brief: as §1
P388 [12] = test: Percentage increase in life span was measured for P-388 cells […] after intraperitoneal administration of a dose of 250 mg/kg; type: functional; conditions: Mus musculus, P388, ip; method in brief: as §1
P388 [13] = test: Percentage increase in life span was measured for P-388 cells […] after intraperitoneal administration of a dose of 66 mg/kg; type: functional; conditions: Mus musculus, P388, ip; method in brief: as §1
P388 [14] = test: Percentage increase in life span was measured for P-388 cells […] after intraperitoneal administration of a dose of 150 mg/kg; type: functional; conditions: Mus musculus, P388, ip; method in brief: as §1

Row | Compound | Log K (Nucleic Acid) | IC50 (P388 [1]) [nM] | IC50 (L1210) [nM] | other results
1 | NP(=O)(O)Nc1ccc(Nc2c3ccccc3nc3ccccc23)cc1 | 4.83 | 2800 | 1800 | 
2 | COP(=O)(Nc1ccc(Nc2c3ccccc3nc3ccccc23)cc1)OC | 6.26 | 10 | 15 | ILS at 33 mg/kg (P388 [2]): 74%
3 | O=P1(Nc2ccc(Nc3c4ccccc4nc4ccccc34)cc2)OCCCO1 | 6.78 | 50 | 110 | ILS at 30 mg/kg (P388 [3]): 47%
4 | COc1cc(NP(=O)(OC)OC)ccc1Nc1c2ccccc2nc2ccccc12 | 5.64 | 36 | 70 | ILS at 8.9 mg/kg (P388 [4]): 67%
5 | CS(=O)(=O)Cc1ccc(Nc2c3ccccc3nc3ccccc23)cc1 | 5.76 | 270 | 250 | ILS at 330 mg/kg (P388 [5]): 49%
6 | O=P1(Nc2ccc(Nc3c4ccccc4nc4ccccc34)cc2)NCCCO1 (stereo unspecified) | 6.58 | 450 | 800 | ILS at 50 mg/kg (P388 [6]): 9%
7 | CNP(=O)(NC)Nc1ccc(Nc2c3ccccc3nc3ccccc23)cc1 | 6.84 | 2000 | 2500 | ILS at 50 mg/kg (P388 [6]): 11%
8 | CCOP(=O)(Nc1ccc(Nc2c3ccccc3nc3ccccc23)cc1)OCC | 6.47 | 200 | 230 | ILS at 110 mg/kg (P388 [7]): 28%
9 | CP(C)(=O)Nc1ccc(Nc2c3ccccc3nc3ccccc23)cc1 | 6.81 | 1000 | 1300 | ILS at 65 mg/kg (P388 [8]): 18%
10 | CN(C)P(=O)(Nc1ccc(Nc2c3ccccc3nc3ccccc23)cc1)N(C)C | 6.08 | 1300 | 1500 | ILS at 50 mg/kg (P388 [6]): 29%
11 | CC(=O)Nc1ccc(Nc2c3ccccc3nc3ccccc23)cc1 |  | 54 | 100 | ILS at 30 mg/kg (P388 [3]): 57%
12 | COP(=O)(O)Nc1ccc(Nc2c3ccccc3nc3ccccc23)cc1 | 5.37 | 4000 | 2000 | 
13 | COc1cc(NS(C)(=O)=O)ccc1Nc1c2ccccc2nc2ccccc12 [AMSACRINE] | 5.57 | 30 |  | ILS at 13.3 mg/kg (P388 [9]): 78%
14 | CNC(=O)Nc1ccc(Nc2c3ccccc3nc3ccccc23)cc1 |  | 86 | 100 | ILS at 30 mg/kg (P388 [3]): 53%
15 | COP(=O)(Cc1ccc(Nc2c3ccccc3nc3ccccc23)cc1)OC | 5.67 | 1400 | 670 | ILS at 125 mg/kg (P388 [10]): 2%
16 | COP(=O)(NC(=O)c1ccc(Nc2c3ccccc3nc3ccccc23)cc1)OC | 5.56 | 4800 | > 35 | ILS at 190 mg/kg (P388 [11]): 12%
17 | O=P1(Nc2ccc(Nc3c4ccccc4nc4ccccc34)cc2)OCCO1 | 6.52 | 110 | 180 | ILS at 30 mg/kg (P388 [3]): 54%
18 | COP(=O)(Nc1cccc(Nc2c3ccccc3nc3ccccc23)c1)OC | 5.66 | 1400 | 1800 | ILS at 250 mg/kg (P388 [12]): 34%
19 | COC(=O)Nc1ccc(Nc2c3ccccc3nc3ccccc23)cc1 |  | 26 | 60 | ILS at 30 mg/kg (P388 [3]): 98%
20 | CS(=O)(=O)Nc1cccc(Nc2c3ccccc3nc3ccccc23)c1 |  | 90 | 110 | ILS at 66 mg/kg (P388 [13]): 53%
21 | CS(=O)(=O)Nc1ccc(Nc2c3ccccc3nc3ccccc23)cc1 |  | 40 | 35 | ILS at 150 mg/kg (P388 [14]): 93%
